According to ChEMBL document CHEMBL1123779, “Modifications of primaquine as antimalarials. 4. 5-Alkoxy derivatives of primaquine” (J Med Chem, 1987):

Assays:
[1] = tested on: Plasmodium berghei; assay: Blood schizonticidal activity in trophozoite-induced Plasmodium berghei infected mice (Mus musculus) at 40 mg/kg; numbers cured; type: functional
In short: (§1)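 Run at the Rane Laboratory with blood-induced P. berghei infections in mice, five animals per group. A cure is a mouse surviving to 60 days postinfection. Deaths before day 6 are recorded separately as toxic deaths. Activity is scored from the increase in mean survival time over untreated controls, and counts as active when treated MST is more than twice control MST.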

[2] = tested on: Mus musculus; assay: Suppressive blood schizonticidal antimalarial activity evaluated in the trophozoite-induced Plasmodium berghei infection in mice (Mus musculus) at a dose 10 mg/kg given as no. of cures; type: functional; in short: as §1
[3] = tested on: Mus musculus; assay: Suppressive blood schizonticidal antimalarial activity evaluated in the trophozoite-induced Plasmodium berghei infection in mice (Mus musculus) at a dose 160 mg/kg given as no. of toxic deaths; type: functional
In short: (§2)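 Rane Laboratory mouse test with blood-induced P. berghei infection, five mice per group. Toxic deaths are deaths occurring before the 6th day postinfection.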

[4] = tested on: Plasmodium berghei; assay: Suppressive blood schizonticidal antimalarial activity evaluated in the trophozoite-induced Plasmodium berghei infection in mice (Mus musculus) at a dose 640 mg/kg given as number of toxic deaths; type: toxicity, organism-based; parameters: dose 640 mg/kg; details: in vivo; in short: as §2
[5] = tested on: Mus musculus; assay: Suppressive blood schizonticidal antimalarial activity evaluated in the trophozoite-induced Plasmodium berghei infection in mice (Mus musculus) at a dose 5 mg/kg given as no. of cures; type: functional; in short: as §1
[6] = tested on: Mus musculus; assay: Suppressive blood schizonticidal antimalarial activity evaluated in the trophozoite-induced Plasmodium berghei infection in mice (Mus musculus) at a dose 2.5 mg/kg; type: functional
In short: (§3)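 Run at the Rane Laboratory in mice infected with blood-induced P. berghei, five animals per group. Activity is the increase in mean survival time over untreated infected controls. A compound counts as active when treated-group MST is more than twice the control MST. Cures are mice surviving at 60 days postinfection.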

[7] = tested on: Mus musculus; assay: Suppressive blood schizonticidal antimalarial activity evaluated in the trophozoite-induced Plasmodium berghei infection in mice (Mus musculus) at a dose 40 mg/kg given as number of toxic deaths; type: ADME, organism-based; parameters: dose 40 mg/kg; details: in vivo; in short: as §2
[8] = tested on: Plasmodium cynomolgi; assay: Cures in Plasmodium cynomolgi infected Rhesus monkeys (Macaca mulatta) on 1 mg/kg/day after 7 days; cured 2 of 2; type: functional
[9] = tested on: Plasmodium cynomolgi; assay: Cures in Plasmodium cynomolgi infected Rhesus monkeys (Macaca mulatta) on 0.316 mg/kg/day after 7 days; cured 0 of 1; type: functional
[10] = tested on: Mus musculus; assay: Suppressive blood schizonticidal antimalarial activity evaluated in the trophozoite-induced Plasmodium berghei infection in mice (Mus musculus) at a dose 20 mg/kg given as no. of cures; type: functional; in short: as §1
[11] = tested on: Plasmodium cynomolgi; assay: Cures in Plasmodium cynomolgi infected Rhesus monkeys (Macaca mulatta) on 0.1 mg/kg/day after 7 days (x7); cured 0 of 2; type: functional
[12] = tested on: Plasmodium cynomolgi; assay: Cures in Plasmodium cynomolgi infected Rhesus monkeys (Macaca mulatta) on 0.316 mg/kg/day after 7 days; cures 2 of 2; type: functional
[13] = tested on: Plasmodium cynomolgi; assay: Cures in Plasmodium cynomolgi infected Rhesus monkeys (Macaca mulatta) on 1 mg/kg/day after 7 days; cured 1 of 1; type: functional
[14] = tested on: Mus musculus; assay: Suppressive blood schizonticidal antimalarial activity evaluated in the trophozoite-induced Plasmodium berghei infection in mice (Mus musculus) at a dose 320 mg/kg given as no. of toxic deaths; type: functional; in short: as §2
[15] = tested on: Mus musculus; assay: Suppressive blood schizonticidal antimalarial activity evaluated in the trophozoite-induced Plasmodium berghei infection in mice (Mus musculus) at a dose 80 mg/kg given as no. of toxic deaths; type: functional; in short: as §2
[16] = tested on: Plasmodium cynomolgi; assay: Cures in Plasmodium cynomolgi infected Rhesus monkeys (Macaca mulatta) on 0.1 mg/kg/day after 7 days; cured 1 of 3; type: functional
[17] = tested on: Mus musculus; assay: Suppressive blood schizonticidal antimalarial activity evaluated in the trophozoite-induced Plasmodium berghei infection in mice (Mus musculus) at a dose 5 mg/kg; type: functional; parameters: unit not given beside the values; in short: as §3
[18] = tested on: Plasmodium cynomolgi; assay: Cures in Plasmodium cynomolgi infected Rhesus monkeys (Macaca mulatta) on 10.0 mg/kg/day after 7 days; type: functional, organism-based
[19] = tested on: Plasmodium berghei; assay: Blood schizonticidal antimalarial activity in the trophozoite-induced Plasmodium berghei infection in mice (Mus musculus) at 20 mg/kg; type: functional; parameters: unit not given beside the values; in short: as §3
[20] = tested on: Plasmodium cynomolgi; assay: Cures in Plasmodium cynomolgi infected Rhesus monkeys (Macaca mulatta) on 1 mg/kg/day after 7 days; cured 0 of 1; type: functional
[21] = tested on: Mus musculus; assay: Suppressive blood schizonticidal antimalarial activity evaluated in the trophozoite-induced Plasmodium berghei infection in mice (Mus musculus) at a dose 80 mg/kg; type: functional; parameters: unit not given beside the values; in short: as §3
[22] = tested on: Plasmodium cynomolgi; assay: Cures in Plasmodium cynomolgi infected Rhesus monkeys (Macaca mulatta) on 10.0 mg/kg/day after 7 days; cured 1 of 1; type: functional
[23] = tested on: Mus musculus; assay: Suppressive blood schizonticidal antimalarial activity evaluated in the trophozoite-induced Plasmodium berghei infection in mice (Mus musculus) at a dose 320 mg/kg; type: functional; in short: as §3
[24] = tested on: Mus musculus; assay: Suppressive blood schizonticidal antimalarial activity evaluated in the trophozoite-induced Plasmodium berghei infection in mice (Mus musculus) at a dose 40 mg/kg; type: functional; parameters: unit not given beside the values; in short: as §3
[25] = tested on: Mus musculus; assay: Suppressive blood schizonticidal antimalarial activity evaluated in the trophozoite-induced Plasmodium berghei infection in mice (Mus musculus) at a dose 160 mg/kg; type: functional; in short: as §3
[26] = tested on: Mus musculus; assay: Suppressive blood schizonticidal antimalarial activity evaluated in the trophozoite-induced Plasmodium berghei infection in mice (Mus musculus) at a dose 640 mg/kg given as no. of cures; type: functional; in short: as §1
[27] = tested on: Mus musculus; assay: Suppressive blood schizonticidal antimalarial activity evaluated in the trophozoite-induced Plasmodium berghei infection in mice (Mus musculus) at a dose 80 mg/kg given as no. of cures; type: functional; in short: as §1
[28] = tested on: Mus musculus; assay: Suppressive blood schizonticidal antimalarial activity evaluated in the trophozoite-induced Plasmodium berghei infection in mice (Mus musculus) at a dose 160 mg/kg given as no. of cures; type: functional; in short: as §1
[29] = tested on: Plasmodium cynomolgi; assay: Cures in Plasmodium cynomolgi infected Rhesus monkeys (Macaca mulatta) on 0.1 mg/kg/day after 7 days; cured 0 of 1; type: functional
[30] = tested on: Plasmodium cynomolgi; assay: Cures in Plasmodium cynomolgi infected Rhesus monkeys (Macaca mulatta) on 0.316 mg/kg/day after 7 days; cured 0 of 2; type: functional
[31] = tested on: Mus musculus; assay: Suppressive blood schizonticidal antimalarial activity evaluated in the trophozoite-induced Plasmodium berghei infection in mice (Mus musculus) at a dose 10 mg/kg; type: functional; in short: as §3
[32] = tested on: Mus musculus; assay: Suppressive blood schizonticidal antimalarial activity evaluated in the trophozoite-induced Plasmodium berghei infection in mice (Mus musculus) at a dose 320 mg/kg given as number of cures; type: functional; in short: as §1
[33] = tested on: Plasmodium cynomolgi; assay: Cures in Plasmodium cynomolgi infected Rhesus monkeys (Macaca mulatta) on 1 mg/kg/day after 7 days; cured 3 of 3; type: functional

SMILES	Cures [1]	Cures [2]	Toxic deaths [3]	Toxic deaths [4]	Cures [5]	Delta MST [6]	Cures [10]	Cures/no. of animals [11]	Cures/no. of animals [13]	Toxic deaths [14]	Delta MST [17]	Delta MST [19]	Delta MST [21]	Delta MST [23]	Delta MST [24]	Cures [26]	Cures [27]	Cures [28]	Cures/no. of animals [30]	other results
COCCCCCCOc1c(OC)cc(NC(C)CCCN)c2nccc(C)c12 (configuration not stated)	2	3	5	5	1	6.9	2	0	–	–	–	–	–	–	–	–	–	–	–	Toxic deaths [7]: 3; Cures/no. of animals [8]: 2; Cures/no. of animals [9]: 0
CCCCOCCOc1c(OC)cc(NC(C)CCCN)c2nccc(C)c12 (configuration not stated)	2	3	3	–	–	3.3	4	–	1	4	4.3	–	–	–	–	–	–	–	–	Cures/no. of animals [12]: 2; Toxic deaths [15]: 4; Cures/no. of animals [16]: 1; Cures/no. of animals [18]: Toxic
CCCCCCCCCCOc1c(OC)cc(NC(C)CCCN)c2ncccc12 (configuration not stated)	–	–	–	–	–	–	–	–	–	–	–	0.1	2.9	9.3	0.1	2	–	–	–	Cures/no. of animals [20]: 0; Cures/no. of animals [22]: 1; Delta MST [25]: 5.7
CCCOc1c(OC)cc(NC(C)CCCN)c2nccc(C)c12 (configuration not stated)	–	1	5	5	1	6	3	0	1	–	–	–	–	–	–	–	–	–	–	Cures/no. of animals [12]: 2; Toxic deaths [7]: 3
COc1cc(NC(C)CCCN)c2nccc(C)c2c1OCCCCCCOc1ccccc1 (configuration not stated)	5	2	–	2	–	–	4	–	1	2	7.3	–	–	–	–	–	4	2	0	Cures/no. of animals [29]: 0
COc1cc(NC(C)CCCN)c2nccc(C)c2c1OCCCCOc1ccccc1 (configuration not stated)	5	–	5	5	1	8	5	0	–	5	–	–	–	–	–	–	–	–	–	Toxic deaths [15]: 5; Delta MST [31]: 10.2
CCCCCCCCCOc1c(OC)cc(NC(C)CCCN)c2nccc(C)c12 (configuration not stated)	5	2	–	–	–	7.9	3	0	1	–	9.7	–	–	–	–	4	5	4	0	Cures [32]: 4; Cures/no. of animals [18]: Toxic
CCCCCCOc1c(OC)cc(NC(C)CCCN)c2ncccc12 (configuration not stated)	–	–	–	1	–	–	–	–	–	–	–	3.7	–	0.1	6.5	–	1	1	0	Cures/no. of animals [22]: 1; Cures/no. of animals [33]: 3
CCCCCCCCOc1c(OC)cc(NC(C)CCCN)c2ncccc12 (configuration not stated)	–	–	–	1	–	–	–	0	–	–	–	2.9	8.1	6.3	6.7	–	–	–	–	Cures/no. of animals [8]: 2; Cures/no. of animals [9]: 0; Delta MST [25]: 12.1
CCCCCCCCCCCCOc1c(OC)cc(NC(C)CCCN)c2nccc(C)c12 (configuration not stated)	–	–	–	–	–	–	–	–	–	–	–	3.2	7.6	–	6.4	5	–	4	–	Cures/no. of animals [20]: 0; Delta MST [31]: 2; Cures/no. of animals [29]: 0; Cures [32]: 5
